According to ChEMBL document CHEMBL3751664, “Design, Synthesis, and Identification of Silicon Incorporated Oxazolidinone Antibiotics with Improved Brain Exposure” (ACS Med Chem Lett, 2015):
≈ marks a conversion by molar mass, not a printed value.

How the values were obtained:
Plasma [1] = experiment: Metabolic stability in rat plasma by LC-MS/MS analysis; assay type: ADME, cell-free
In short: (§1)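 Plasma stability is expressed as % compound remaining after incubation in plasma.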

Plasma [2] = experiment: Metabolic stability in human plasma by LC-MS/MS analysis; assay type: ADME, cell-free; in short: as §1
[3] = Metabolic stability in mouse liver microsomes after 30 mins by LC-MS/MS analysis; assay type: ADME; conditions: read-out: Stability
In short: (§2)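 Compounds are incubated with liver microsomes for 30 min, and the result is expressed as % parent remaining (% metabolic stability).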

[4] = Metabolic stability in rat liver microsomes after 30 mins by LC-MS/MS analysis; assay type: ADME; conditions: read-out: Stability; in short: as §2
[5] = Metabolic stability in human liver microsomes after 30 mins by LC-MS/MS analysis; assay type: ADME; conditions: read-out: Stability; in short: as §2
[6] = Plasma protein binding in human; assay type: ADME, cell-free; conditions: read-out: PPB (converted)
[7] = Cmax in BALB/c mouse brain at 10 mg/kg, po by LC-MS/MS analysis; assay type: ADME, organism-based; design: dose 10 mg/kg, route oral
In short: (§3)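 Single oral 10 mg/kg dose, with 2 animals per group. Brain and plasma sampled; brain Cmax is reported as μg/g and brain AUC0-t and AUC0-inf as μg·h/g. Brain-to-plasma ratios are derived from AUC values, and also from Cmax.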

Brain [8] = experiment: AUC (0 to t) in BALB/c mouse brain at 10 mg/kg, po by LC-MS/MS analysis; assay type: ADME, organism-based; conditions: in vivo; in short: as §3
Brain [9] = experiment: AUC (0 to infinity) in BALB/c mouse brain at 10 mg/kg, po by LC-MS/MS analysis; assay type: ADME, organism-based; design: dose 10 mg/kg, time infinity, route oral; conditions: in vivo; in short: as §3
[10] = Cmax in BALB/c mouse plasma at 10 mg/kg, po by LC-MS/MS analysis; assay type: ADME, organism-based; design: dose 10 mg/kg, route oral; in short: as §3
[11] = AUC (0 to t) in BALB/c mouse plasma at 10 mg/kg, po by LC-MS/MS analysis; assay type: ADME, organism-based; in short: as §3
[12] = AUC (0 to infinity) in BALB/c mouse plasma at 10 mg/kg, po by LC-MS/MS analysis; assay type: ADME, organism-based; design: dose 10 mg/kg, time infinity, route oral; in short: as §3
Streptococcus pneumoniae [13] = experiment: Antibacterial activity against linezolid-resistant Streptococcus pneumoniae 6303 by microbroth dilution method; assay type: functional
In short: (§4)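 MIC is determined by broth microdilution and expressed in μg/mL.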

Neisseria meningitidis [14] = experiment: Antibacterial activity against clinical isolate Neisseria meningitidis E-63 by microbroth dilution method; assay type: functional
In short: (§5)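 Minimum inhibitory concentration (MIC) read by broth microdilution and reported in μg/mL. The same microbroth screen was run on the broader panel of facultative bacteria.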

Neisseria meningitidis [15] = experiment: Antibacterial activity against clinical isolate Neisseria meningitidis M-1 by microbroth dilution method; assay type: functional; in short: as §5
Neisseria meningitidis [16] = experiment: Antibacterial activity against clinical isolate Neisseria meningitidis 306 by microbroth dilution method; assay type: functional; in short: as §5
Neisseria meningitidis [17] = experiment: Antibacterial activity against clinical isolate Neisseria meningitidis E-95 by microbroth dilution method; assay type: functional; in short: as §5
Neisseria meningitidis [18] = experiment: Antibacterial activity against clinical isolate Neisseria meningitidis 184 by microbroth dilution method; assay type: functional; in short: as §5
[19] = Solubility of compound at pH 1.2 by HPLC analysis; assay type: physicochemical; conditions: buffer
[20] = Solubility of compound at pH 2.2 by HPLC analysis; assay type: physicochemical; conditions: buffer
[21] = Solubility of compound at pH 4.5 by HPLC analysis; assay type: physicochemical; conditions: buffer
[22] = Solubility of compound at pH 7.4 by HPLC analysis; assay type: physicochemical; conditions: buffer
[23] = Solubility of compound at pH 10.2 by HPLC analysis; assay type: physicochemical; conditions: buffer
[24] = Ratio of Cmax in brain to plasma in BALB/c mouse at 10 mg/kg, po; assay type: ADME, organism-based; in short: as §3
[25] = Ratio of AUC (0 to t) in brain to plasma in BALB/c mouse at 10 mg/kg, po; assay type: ADME, organism-based; in short: as §3
[26] = Ratio of AUC (0 to infinity) in brain to plasma in BALB/c mouse at 10 mg/kg, po; assay type: ADME, organism-based; in short: as §3
Streptococcus pneumoniae [27] = experiment: Antibacterial activity against Streptococcus pneumoniae ATCC 49619 by microbroth dilution method; assay type: functional; in short: as §4
Streptococcus pneumoniae [28] = experiment: Antibacterial activity against Streptococcus pneumoniae ATCC 6303 by microbroth dilution method; assay type: functional; in short: as §4
Streptococcus pneumoniae [29] = experiment: Antibacterial activity against pencillin-resistant erm+ve Streptococcus pneumoniae ATCC 700904 by microbroth dilution method; assay type: functional; in short: as §4

SMILES	Stability (Plasma [1])	Stability (Plasma [2])	remaining at 0.5 h [3]	remaining at 0.5 h [4]	remaining at 0.5 h [5]	fraction unbound [6]	Cmax [7]	AUCt (Brain [8])	AUC (Brain [9])	Cmax [10]	AUC(0-t) [11]	AUC(0-inf) [12]	MIC (Streptococcus pneumoniae [13])	MIC (Neisseria meningitidis [14])	MIC (Neisseria meningitidis [15])	MIC (Neisseria meningitidis [16])	MIC (Neisseria meningitidis [17])	MIC (Neisseria meningitidis [18])	solubility [19]	solubility [20]	other results
CC(=O)NC[C@H]1CN(c2ccc(N3CCOCC3)c(F)c2)C(=O)O1 [LINEZOLID]	100%	100%	100%	88.3%	100%	0.74	450 ng/g	0.83 µg·h/g	0.9 µg·h/g	3650 ng/mL	7580 ng·h/mL	7700 ng·h/mL	32 µg/mL (≈ 94.9 µM)	8 µg/mL (≈ 23.7 µM)	8 µg/mL (≈ 23.7 µM)	8 µg/mL (≈ 23.7 µM)	8 µg/mL (≈ 23.7 µM)	8 µg/mL (≈ 23.7 µM)	–	–	–
COC(=S)NC[C@H]1CN(c2ccc(N3CC[Si](C)(C)CC3)c(F)c2)C(=O)O1	100%	100%	15.2%	5.7%	43%	–	1470 ng/g	3.11 µg·h/g	3.24 µg·h/g	370 ng/mL	870 ng·h/mL	930 ng·h/mL	32 µg/mL (≈ 77.8 µM)	32 µg/mL (≈ 77.8 µM)	32 µg/mL (≈ 77.8 µM)	32 µg/mL (≈ 77.8 µM)	32 µg/mL (≈ 77.8 µM)	32 µg/mL (≈ 77.8 µM)	48 µM (≈ 19.8 µg/mL)	47 µM (≈ 19.3 µg/mL)	solubility [21]: 9 µM (≈ 3.7 µg/mL); solubility [22]: 2 µM (≈ 0.823 µg/mL); solubility [23]: 2 µM (≈ 0.823 µg/mL); Kp [24]: 3.96; Kp [25]: 3.57; Kp [26]: 3.49; MIC (Streptococcus pneumoniae [27]): 4 µg/mL (≈ 9.72 µM); MIC (Streptococcus pneumoniae [28]): 4 µg/mL (≈ 9.72 µM); MIC (Streptococcus pneumoniae [29]): 4 µg/mL (≈ 9.72 µM)
CC(=O)NC[C@H]1CN(c2cc(F)c(N3CC[Si](C)(C)CC3)c(F)c2)C(=O)O1	94.7%	100%	68.4%	9.6%	69.8%	0.004	5580 ng/g	14.74 µg·h/g	16.44 µg·h/g	2020 ng/mL	5800 ng·h/mL	6210 ng·h/mL	> 32 µg/mL	> 32 µg/mL	> 32 µg/mL	> 32 µg/mL	> 32 µg/mL	> 32 µg/mL	48 µM (≈ 19.1 µg/mL)	43 µM (≈ 17.1 µg/mL)	solubility [21]: 20 µM (≈ 7.95 µg/mL); solubility [22]: 17 µM (≈ 6.76 µg/mL); solubility [23]: 20 µM (≈ 7.95 µg/mL); Kp [24]: 2.76; Kp [25]: 2.54; Kp [26]: 2.65; MIC (Streptococcus pneumoniae [27]): 16 µg/mL (≈ 40.3 µM); MIC (Streptococcus pneumoniae [28]): 8 µg/mL (≈ 20.1 µM); MIC (Streptococcus pneumoniae [29]): 16 µg/mL (≈ 40.3 µM)
CC(=O)NC[C@H]1CN(c2ccc(N3CC[Si](C)(C)CC3)c(F)c2)C(=O)O1	97.3%	100%	40.8%	10.8%	48.9%	0.0567	1330 ng/g	3.01 µg·h/g	3.05 µg·h/g	1050 ng/mL	1780 ng·h/mL	1800 ng·h/mL	> 32 µg/mL	32 µg/mL (≈ 84.3 µM)	> 32 µg/mL	> 32 µg/mL	> 32 µg/mL	> 32 µg/mL	50 µM (≈ 19 µg/mL)	50 µM (≈ 19 µg/mL)	solubility [21]: 41 µM (≈ 15.6 µg/mL); solubility [22]: 40 µM (≈ 15.2 µg/mL); solubility [23]: 41 µM (≈ 15.6 µg/mL); Kp [24]: 1.27; Kp [25]: 1.69; Kp [26]: 1.69; MIC (Streptococcus pneumoniae [27]): 8 µg/mL (≈ 21.1 µM); MIC (Streptococcus pneumoniae [28]): 4 µg/mL (≈ 10.5 µM); MIC (Streptococcus pneumoniae [29]): 4 µg/mL (≈ 10.5 µM)
